Rtt109 HAT inh: blocks Candida albicans Rtt109/Vps75 acetyltransferase activity; Q5AAJ8; purified Rtt109/Vps75, ThioGlo CoA-SH fluorescence, 4 h; inhibition, % at 34.9 µM; 330,000 compounds, 0.16% hits;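 active means inhibition of at least 50% in every replicate; inconclusive means best replicate reaches 50% inhibition but some replicates fall short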
Target sequence (Q5AAJ8 whole entry, looked up): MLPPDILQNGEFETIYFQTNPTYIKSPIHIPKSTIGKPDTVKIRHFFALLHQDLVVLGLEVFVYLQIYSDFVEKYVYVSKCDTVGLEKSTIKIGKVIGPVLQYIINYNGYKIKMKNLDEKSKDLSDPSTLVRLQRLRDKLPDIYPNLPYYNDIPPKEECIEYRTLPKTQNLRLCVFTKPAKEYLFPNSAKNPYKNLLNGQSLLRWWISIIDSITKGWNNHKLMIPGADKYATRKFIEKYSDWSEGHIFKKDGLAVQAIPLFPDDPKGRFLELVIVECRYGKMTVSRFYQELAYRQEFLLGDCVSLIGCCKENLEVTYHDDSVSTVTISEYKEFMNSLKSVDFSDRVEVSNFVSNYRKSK
PfHsp90 yeast 2: growth inhibition of yeast expressing Plasmodium Hsp90; S. cerevisiae expressing PfHsp90, BacTiter-Glo ATP, 48 h; yeast lacking PDR1 and PDR3 efflux regulators; 310,000 compounds, 0.32% hits; inhibition, % at 9.4 µM;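 active means every replicate shows inhibition above about 80%, whatever the replicate mean, limit read from the data; inconclusive means mean inhibition reaches the set limit but some replicate falls short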;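 further: 0% = DMSO neutral controls and 100% = 20 µM radicicol positive controls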
Arrestin-AP2 inh: inhibitors of human beta-arrestin and AP2 interaction; FITC-arrestin peptide / GST-AP2 beads, flow cytometry; AP2 beta2 appendage carries R879A mutation; inhibition, % at 10 µM; 340,000 compounds, 0.31% hits; AID 504490;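 active means inhibition above a set limit, near 3 SD of compounds lacking own fluorescence, cut at about 54% in these data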;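 further: plate controls were DMSO wells for no effect and 5 µM unlabelled arrestin peptide for full effect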
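Material – GST-tagged AP2 beta2-adaptin appendage (R879A) on 4 µm glutathione beads · Probe or stimulus – fluorescein-tagged arrestin peptide at 50 nM final · Timing – 12 min plus 1 h, RT · Detection – bead flow cytometry, FITC channel · Read-out basis – inhibition as reduced fluorescein signal on beads, percent · Medium – PBS plus Tween 20 (0.05%) and BSA (0.1%)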
N-glyco inh: blocks N-linked glycosylation in D54 reporter cells | reporter increase, % at 12.5 µM | D54 ERlucT glycosylation luciferase reporter, 24 h; percent of 100 nM tunicamycin response | AID 588692 | 360,000 compounds, 0.23% hits;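 active means mean luciferase reporter signal, scaled so untreated is 0 and the glycosylation-blocking control 100, at or above a set limit in every replicate; inconclusive means mean reaches the limit but not every replicate does; inactive means mean below the limit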;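 further: luciferase carries N-glycosylation sites so blocking glycosylation raises the light; 0% = median of neutral control wells and 100% = median of 100 nM tunicamycin wells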
PAX8 inh HTS: inhibitors of PAX8 transcriptional activity in RMG-I cells. 360,000 compounds, 1.2% hits. AID 652154. RMG-I TPO-luciferase reporter, SteadyGlo, 24 h. inhibition, % at 12.6 µM;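 active means mean replicate inhibition at least 60% with every replicate also reaching 60%; inconclusive means only one of the two criteria is met; inactive means mean below 60% and not all replicates reaching 60%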;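 further: luciferase light reporting Pax8 driven TPO promoter activity; plate controls were median of neutral control wells for no effect and mitoxantrone controls for full effect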
HIV Env fusion: blocks HIV Env-driven cell-cell fusion. AID 651610. 360,000 compounds, 1.1% hits. HeLa-JRFL Env/CEM21 cell fusion, luciferase. inhibition, % at 12.3 µM;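 active means mean replicate inhibition score of at least 50 and every replicate individually at or above 50; inconclusive means only one of the two criteria met; inactive means mean below 50 and not all replicates reaching 50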;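 further: 0% = plate neutral controls and 100% = maraviroc near 300 nM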
Starred values were filed as active, the others as inactive; i = inactive; ? = inconclusive; nt = not tested or not shown; [ ] = another dose, or the depositor's remark. A selection: hits, their analogues and other compounds. The true share with any hit is near 2.3%.

SMILES	Rtt109 HAT inh	PfHsp90 yeast 2	Arrestin-AP2 inh	N-glyco inh	PAX8 inh HTS	HIV Env fusion
CC[C@H](C)/C=C(C)/C=C/C1=CC2=C(Cl)C(=O)[C@@](C)(OC(C)=O)C(=O)C2=CO1	-21	106*	8	1	nt	nt
CN1C2CCC1C(COC(=O)c1ccccc1)C(O)C2 (stereo not given)	2	-6	30	2	-53	7
COC(=O)[C@H]1[C@H](CO)[C@H]2Cn3c(ccc(-c4ccccc4)c3=O)[C@@H]1N2S(=O)(=O)c1ccccc1C	nt	nt	nt	nt	2	nt
C/C=C/c1ccc([C@H]2[C@@H](CO)N3CCCCN(C(=O)Cc4ccncc4)C[C@H]23)cc1	nt	nt	nt	nt	22	nt
COc1ccc(C#Cc2ccc([C@@H]3[C@@H](CO)N4CCCCN(C(=O)Cc5cccnc5)C[C@H]34)cc2)cc1	nt	nt	nt	nt	17	nt
C[n+]1c(-c2ccccc2)cc(CCCCc2cc(-c3ccccc3)[n+](C)c(-c3ccccc3)c2)cc1-c1ccccc1	12	-5	3	0	96*	-16
C/C=C/c1ccc(C2[C@@H]3CN(C(=O)C4CC4)C[C@H]2N3)cc1 (stereo not given in full)	nt	nt	nt	nt	0	nt
COc1cc(C2c3cc4c(c(O)c3CC3COC(=O)C32)OCO4)cc(OC)c1OC (stereo not given)	0	16	34	6	88*	8
O=C(Cc1ccccc1)N1CCCCN2[C@H](CO)[C@@H](c3ccc(C#Cc4ccccc4)cc3)[C@@H]2C1	nt	nt	nt	nt	21	nt
COc1ccc(C(c2nnnn2Cc2ccccc2)N2CCC(n3c(=O)[nH]c4ccccc43)CC2)cc1 (stereo not given)	nt	nt	nt	-9	89*	-4
CCOC(=O)[C@@H]1[C@@H]2NC(=S)N(C)[C@@]1(COCc1ccc(OC)cc1)Oc1ccccc12	nt	nt	nt	nt	8	-3[16.7 µM]
C[C@]12CCC3C(CC[C@H]4C[C@@H](O)CC[C@]34C)[C@H]1C=CC2=O (stereo not given in full)	-2	-9	4	0	31	-2
COc1ccc(-c2cc(-c3ccccc3)[n+](C)c(-c3ccccc3)c2)cc1	nt	12	1	7	87*	39
COc1cc(/C=C/[N+](=O)[O-])ccc1OC(=O)c1cccnc1	-3	109*	-5	13	15	-9
COc1cccc(CN2CC3(C2)[C@H](c2ccccc2)[C@H](CO)N3C(=O)Cc2ccccc2)c1	nt	nt	nt	nt	9	nt
C/C=C/c1ccc([C@@H]2[C@@H](CO)N3CCCCN(C(=O)Cc4cccnc4)C[C@@H]23)cc1	nt	nt	nt	nt	2	nt
CNc1ccc2oc(C[C@H]3O[C@@]4(CC[C@H]3C)O[C@H]([C@H](C)C(=O)c3ccc[nH]3)[C@H](C)C[C@H]4C)nc2c1C(=O)O	-2	111*	-6	-15	81*	90*
O=C(O)[C@H]1[C@H](CO)[C@H]2Cn3c(ccc(-c4ccc(F)cc4)c3=O)[C@@H]1N2CC1CCCC1	nt	nt	nt	nt	24	-10[16.7 µM]
O=c1[nH]c2ccccc2n1C1CCN(C(c2cccc3ccccc23)c2nnnn2-c2ccc3c(c2)OCCO3)CC1 (stereo not given)	nt	nt	nt	-13	98*	32
CCCN1[C@@H]2c3ccc(-c4ccc(F)cc4)c(=O)n3C[C@H]1[C@H](CO)[C@H]2C(=O)OC	nt	nt	nt	nt	8	nt
Nc1ccc(CC(N)c2csc(Nc3ncccn3)n2)cc1 (stereo not given)	nt	nt	nt	-1	2	-18
O=c1[nH]c2ccccc2n1C1CCN(C(c2cccs2)c2nnnn2Cc2ccccc2)CC1 (stereo not given)	nt	nt	nt	-6	87*	30
NC(Cc1ccc(F)cc1)c1csc(Nc2ncccn2)n1 (stereo not given)	nt	nt	nt	-14	74*	-3
C[C@]12CC[C@H](O)C[C@H]1CC[C@@H]1[C@@H]2C[C@@H](O)[C@]2(C)[C@@H](C3=CC(=O)OC3)CC[C@]12O	5	-30	25	-21	104*	-41
CC1=CC(C)CC(C)OC(=O)CC(c2ccc(O)cc2)NC(=O)C(Cc2c(Br)[nH]c3ccccc23)N(C)C(=O)C(C)NC(=O)C(C)C1 (stereo not given)	-2	105*	0	-17	102*	81*
SMILES	Rtt109 HAT inh	PfHsp90 yeast 2	Arrestin-AP2 inh	N-glyco inh	PAX8 inh HTS	HIV Env fusion
COC[C@H]1OC(=O)c2coc3c2[C@@]1(C)C1=C(C3=O)[C@@H]2CCC(=O)[C@@]2(C)C[C@H]1OC(C)=O	8	106*	-3	3	3	7
O=C1CNC[C@@H]2[C@H](c3ccc(Br)cc3)[C@@H](CO)N12	nt	nt	nt	nt	-27	nt
Cc1cc(C=C2C(=O)N(C)C(=O)N(C)C2=O)c(C)n1-c1ccccc1	-6	9	4	0	-14	12
CC[C@H](C)[C@@H]1NC(=O)CNC(=O)c2csc(n2)[C@H](C(C)(C)O)OC(=O)C(C)(C)[C@H](CCCC(C)(Cl)Cl)OC(=O)c2csc1n2	nt	nt	nt	-19	102*	nt
O=C(Nc1ccncc1)c1cccn(Cc2ccccc2)c1=O	0	22	-1	3	4	56*
COCCNC(=O)c1c(N)n(CCC(C)C)c2nc3ccccc3nc12	-132	-44	1	3	nt	59*
C[C@]12CCC3=C4CCC(=O)C=C4CC[C@H]3C1CC[C@@H]2O (stereo not given in full)	2	33	-12	0	6	56*
CC(N)C(=O)NC1C2C(=C(O)CC(O)C2O)C(=O)OC1(C)C(Cl)Cl (stereo not given)	8	-2	-2	-19	121*	99*
COC(=O)[C@@H]1[C@@H](CO)[C@@H]2Cn3c(ccc(-c4cncnc4)c3=O)[C@H]1N2S(=O)(=O)c1ccccc1C	nt	nt	nt	nt	2	nt
COC(=O)[C@@H]1[C@@H](CO)[C@@H]2Cn3c(ccc(-c4ccc(F)cc4)c3=O)[C@H]1N2C(=O)c1ccccc1F	nt	nt	nt	nt	-1	nt
